Experimental data: ChEMBL document CHEMBL1255566, “Rigid analogues of the α2-adrenergic blocker atipamezole: small changes, big consequences” (J Med Chem, 2010)

Columns and labels:
Mus musculus [1] = test: Antihypothermic activity in po dosed NMRI mouse assessed as inhibition of guanabenz-induced hypothermia administered 35 mins before guanabenz challenge measured after 25 mins; format: functional
Procedure, shortened: (§1)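 Mice got the compound by intraperitoneal injection or oral gavage before guanabenz challenge, and reversal of guanabenz-induced hypothermia was scored. Five animals were tested per dose. ED50 is the dose giving an inhibitory effect in 50% of guanabenz-treated animals, with 95% confidence limits.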

[2] = molecular target: T1, Alpha-1B adrenergic receptor (Homo sapiens, UniProt P35368); test: Displacement of [3H]-prazosin from human adrenergic alpha-1b receptor expressed in CHO cells after 120 mins by liquid scintillation counting; format: cell-based
T1 sequence (P35368 whole entry): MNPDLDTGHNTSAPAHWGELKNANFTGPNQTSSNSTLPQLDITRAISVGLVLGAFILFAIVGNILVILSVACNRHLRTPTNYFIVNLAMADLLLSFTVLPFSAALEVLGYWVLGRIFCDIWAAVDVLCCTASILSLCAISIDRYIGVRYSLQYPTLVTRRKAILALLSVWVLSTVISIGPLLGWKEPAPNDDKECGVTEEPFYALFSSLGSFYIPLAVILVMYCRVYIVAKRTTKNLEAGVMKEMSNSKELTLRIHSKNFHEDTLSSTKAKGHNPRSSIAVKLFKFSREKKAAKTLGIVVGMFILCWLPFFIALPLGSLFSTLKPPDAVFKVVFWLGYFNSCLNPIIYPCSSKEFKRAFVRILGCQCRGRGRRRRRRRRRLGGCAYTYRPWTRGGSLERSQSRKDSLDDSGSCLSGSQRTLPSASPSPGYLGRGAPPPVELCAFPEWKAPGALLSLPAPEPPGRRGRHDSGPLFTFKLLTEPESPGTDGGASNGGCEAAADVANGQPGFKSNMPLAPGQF
Procedure, shortened: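 Competition binding at human α1b receptors stably expressed in CHO cells. Affinity values are means ± SEM of at least two experiments, each in duplicate.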

Mus musculus [3] = test: Ratio of ED50 for santihypothermic activity in po dosed NMRI mouse to ED50 for antihypothermic activity in ip dosed NMRI mouse; format: functional
Procedure, shortened: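 Guanabenz-induced hypothermia in mice, five animals per dose. ED50 (the dose inhibiting hypothermia in 50% of guanabenz-treated animals) was obtained after oral gavage and after intraperitoneal injection, and the ratio po/ip was then calculated.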

[4] = molecular target: T2, Alpha-2A adrenergic receptor (Homo sapiens, UniProt P08913); test: Displacement of [3H]-RX821002 from human adrenergic alpha2A receptor expressed in rat C6 cells after 120 mins by liquid scintillation counting; format: cell-based
T2 sequence (P08913 whole entry): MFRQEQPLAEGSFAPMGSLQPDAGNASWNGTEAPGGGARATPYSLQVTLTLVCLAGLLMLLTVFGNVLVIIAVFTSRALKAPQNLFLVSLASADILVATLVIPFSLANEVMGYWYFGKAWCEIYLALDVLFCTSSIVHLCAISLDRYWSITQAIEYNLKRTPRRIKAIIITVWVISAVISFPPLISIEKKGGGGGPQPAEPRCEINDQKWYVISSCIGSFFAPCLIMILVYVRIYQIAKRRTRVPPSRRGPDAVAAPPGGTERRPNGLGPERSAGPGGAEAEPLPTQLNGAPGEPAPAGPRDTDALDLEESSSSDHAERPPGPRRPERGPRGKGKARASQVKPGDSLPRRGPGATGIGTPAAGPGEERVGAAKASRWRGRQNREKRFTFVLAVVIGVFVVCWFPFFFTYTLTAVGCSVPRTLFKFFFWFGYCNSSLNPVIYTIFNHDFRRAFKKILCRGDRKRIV
Procedure, shortened: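 Competition binding at human α2A receptors expressed in C6 glial cells. Affinity values are means ± SEM of at least two experiments, each in duplicate.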

[5] = molecular target: T3, Alpha-2C adrenergic receptor (Homo sapiens, UniProt P18825); test: Displacement of [3H]-RX821002 from human adrenergic Alpha-2C receptor expressed in rat C6 cells after 120 mins by liquid scintillation counting; format: cell-based
T3 sequence (P18825 whole entry): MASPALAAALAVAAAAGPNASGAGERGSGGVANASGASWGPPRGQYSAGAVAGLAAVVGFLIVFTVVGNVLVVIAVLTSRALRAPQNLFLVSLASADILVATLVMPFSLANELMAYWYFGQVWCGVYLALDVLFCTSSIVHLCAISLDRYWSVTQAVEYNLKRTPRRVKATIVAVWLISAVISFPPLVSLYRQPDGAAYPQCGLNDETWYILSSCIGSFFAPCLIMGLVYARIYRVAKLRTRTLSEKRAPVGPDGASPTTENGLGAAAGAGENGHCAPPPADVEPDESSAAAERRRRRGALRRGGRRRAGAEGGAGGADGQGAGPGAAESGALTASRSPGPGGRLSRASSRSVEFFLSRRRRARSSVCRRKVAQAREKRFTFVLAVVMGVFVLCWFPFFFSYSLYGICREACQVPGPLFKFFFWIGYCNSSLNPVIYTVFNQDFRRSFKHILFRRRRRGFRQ

[6] = molecular target: T4, Alpha-2B adrenergic receptor (Homo sapiens, UniProt P18089); test: Displacement of [3H]-RX821002 from human adrenergic alpha2B receptor expressed in rat C6 cells after 120 mins by liquid scintillation counting; format: cell-based
T4 sequence (P18089 whole entry): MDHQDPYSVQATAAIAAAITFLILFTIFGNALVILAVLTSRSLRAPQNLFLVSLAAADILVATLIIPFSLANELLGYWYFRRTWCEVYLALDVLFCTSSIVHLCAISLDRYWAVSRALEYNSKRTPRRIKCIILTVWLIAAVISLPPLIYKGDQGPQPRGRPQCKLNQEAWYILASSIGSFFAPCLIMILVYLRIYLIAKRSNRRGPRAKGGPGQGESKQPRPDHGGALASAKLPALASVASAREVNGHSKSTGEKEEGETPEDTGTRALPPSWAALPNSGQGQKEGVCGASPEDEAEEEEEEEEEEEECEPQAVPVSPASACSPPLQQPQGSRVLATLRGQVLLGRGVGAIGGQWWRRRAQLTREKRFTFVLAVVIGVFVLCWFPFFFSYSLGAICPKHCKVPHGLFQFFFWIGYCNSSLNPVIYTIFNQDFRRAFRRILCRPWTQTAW

Mus musculus [7] = test: Antihypothermic activity in ip dosed NMRI mouse assessed as inhibition of guanabenz-induced hypothermia administered 5 mins before guanabenz challenge measured after 25 mins; format: functional; procedure, shortened: as §1
[8] = molecular target: T5, Alpha-2A adrenergic receptor (Homo sapiens) (UniProt P08913); test: Antagonist activity at human adrenergic alpha2A receptor expressed in CHO cells assessed as inhibition of adrenaline-induced [35S]GTPgammaS binding after 30 mins by scintillation counting; format: functional, cell-based
T5 sequence (whole entry): T2 sequence (P08913 whole entry)
Procedure, shortened: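 Inhibition of adrenaline-stimulated [35S]GTPγS binding in CHO cells expressing human α2A receptors. Compounds were also run alone to check for any stimulation of [35S]GTPγS binding. Antagonist potency is reported as pKB, taken as the potency that inhibits 50% of adrenaline-induced binding.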

Structure (SMILES) | ED50 (Mus musculus [1]) | Ki [2] | Ratio ED50 (Mus musculus [3]) | Ki [4] | Ki [5] | Ki [6] | ED50 (Mus musculus [7]) | ED50 (Mus musculus [1]; Mus musculus, NMRI, po, read-out: ED50) | pKb [8] | ED50 (Mus musculus [7]; Mus musculus, NMRI, ip, read-out: ED50)
c1ccc2c(c1)C[C@]1(c3c[nH]cn3)C[C@H]21 (stereo in doubt; (-)-1) [listing 1 of 2 here] | 0.04 mg/kg | 1.05 nM | 5 | 0.0282 nM | 0.129 nM | 0.11 nM | 0.008 mg/kg |  |  | 
C[C@H]1[C@@H]2c3ccccc3C[C@]12c1c[nH]cn1 |  | 33.1 nM | 3.2 | 0.174 nM | 0.295 nM | 0.204 nM |  | 0.19 mg/kg | 9.67 | 0.06 mg/kg
c1ccc2c(c1)C[C@]1(c3c[nH]cn3)C[C@H]21 (stereo in doubt; (-)-1) [listing 2 of 2 here] |  |  |  |  |  |  |  |  | 10.2 | 
CO[C@H]1c2ccccc2[C@H]2C[C@]21c1c[nH]cn1 (stereo in doubt; (+)-3) [listing 1 of 2 here] | 0.07 mg/kg | 63.1 nM | 2.3 | 0.562 nM | 1.95 nM | 2.82 nM | 0.03 mg/kg |  |  | 
c1ccc2c(c1)[C@H]1C[C@@]1(c1c[nH]cn1)C21CC1 (stereo in doubt; (+)-10) [listing 1 of 2 here] |  |  |  |  |  |  |  |  | 8.88 | 
CO[C@H]1c2ccccc2[C@H]2C[C@]21c1c[nH]cn1 (stereo in doubt; (-)-3) |  |  |  |  |  |  |  |  | 6.44 | 
c1ccc2c(c1)[C@H]1C[C@@]1(c1c[nH]cn1)C21CC1 (stereo in doubt; (-)-10) | 1.87 mg/kg | 97.7 nM | 10.4 | 3.89 nM | 20.4 nM | 6.76 nM | 0.18 mg/kg |  |  | 
c1ccc2c(c1)C[C@]1(c3c[nH]cn3)C[C@H]21 (stereo in doubt; 1) |  |  |  |  |  |  |  |  | 9.78 | 
CO[C@H]1c2ccccc2[C@H]2C[C@]21c1c[nH]cn1 (relative stereo) |  |  |  |  |  |  |  |  | 8.28 | 
CO[C@H]1c2ccccc2[C@H]2C[C@]21c1c[nH]cn1 (stereo in doubt; (+)-3) [listing 2 of 2 here] |  |  |  |  |  |  |  |  | 8.54 | 
CO[C@@H]1c2ccccc2[C@H]2C[C@]21c1cnc[nH]1 (relative stereo) |  | 912 nM |  | 11.7 nM | 66.1 nM | 24 nM |  |  |  | 
CCCO[C@H]1c2ccccc2[C@H]2C[C@]21c1cnc[nH]1 (relative stereo) |  | 11.5 nM |  | 3.98 nM | 1.55 nM | 6.46 nM |  |  |  | 
c1ccc2c(c1)[C@H]1C[C@@]1(c1c[nH]cn1)C21CC1 (stereo in doubt; (+)-10) [listing 2 of 2 here] | 0.22 mg/kg | 18.2 nM | 2.8 | 0.331 nM | 2.14 nM | 1.91 nM | 0.08 mg/kg |  |  | 
c1ccc2c(c1)[C@H]1C[C@@]1(c1c[nH]cn1)C21CC1 (stereo in doubt; 10) |  |  |  |  |  |  |  |  | 9.05 | 
